MsrA inh – inhibits bovine methionine sulfoxide reductase A. purified bovine MsrA, absorbance read-out. inhibition, % at 15.5 µM. 360,000 compounds, 0.75% hits. AID 651718; in the data active = inhibition above about 4.5%
MT1-MMP act inh – blocks activation of human MT1-MMP; AID 651647; P50281; GFP/RFP ratio change, % at 20 µM; 360,000 compounds, 0.061% hits; HT1080 RFP-PRO-GFP cells, GFP/RFP ratio fluorescence, overnight; percent of plate control window, DMSO zero;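 active = GFP/RFP ratio change of at least 30% with cell ATP level not reduced by more than half and red fluorescence within 50% of control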
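Material: RFP-PRO-GFP reporter HT1080 cells. Dosing: single-point 20 µM compound, 1% DMSO. Controls: DMSO and RFP-L50D-GFP cell wells. Timing: cells overnight before dosing, compound overnight, 37 °C, 5% CO2. Measure: GFP/RFP fluorescence ratio.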
beta cell repl – MIN6 beta-cell proliferation induction; MIN6 cells proliferation, ATPlite luminescence, 48 h; cells starved in 0.2% serum; 100% = growth in 10% serum; proliferation, % at 10 µM; 330,000 compounds, 0.29% hits; AID 2380;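 active = compounds whose signal lies at least 3.5 SD above the mean of all wells on their plate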
SKN-1 inh – blocks SKN-1 activity in C. elegans. C. elegans VP596 Pgst-4::GFP/RFP ratio, acrylamide-induced, 24 h. inhibition, % at 21.8 µM. 360,000 compounds, 0.49% hits. AID 624304;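 active = interference check ratio from 0.5 to 1.5 plus GFP to RFP signal ratio inhibition reaching or exceeding a fixed threshold, cut at about 30% in these data, passing the limit was not always enough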
MsrA act – activators of bovine methionine sulfoxide reductase A | 360,000 compounds, 0.3% hits | activation, % at 10.6 µM | AID 602163 | purified bovine MsrA, absorbance read-out; in the data active = activation above about 7.5%
DAGLB inh – blocks human DAGLB lipase activity; inhibition, % at 5.17 µM; HEK293T DAGLB membrane lysate, EnzChek fluorogenic substrate; 340,000 compounds, 0.059% hits; Q8NCG7; in the data active = inhibition above about 34%
Target sequence (Q8NCG7 whole entry, looked up): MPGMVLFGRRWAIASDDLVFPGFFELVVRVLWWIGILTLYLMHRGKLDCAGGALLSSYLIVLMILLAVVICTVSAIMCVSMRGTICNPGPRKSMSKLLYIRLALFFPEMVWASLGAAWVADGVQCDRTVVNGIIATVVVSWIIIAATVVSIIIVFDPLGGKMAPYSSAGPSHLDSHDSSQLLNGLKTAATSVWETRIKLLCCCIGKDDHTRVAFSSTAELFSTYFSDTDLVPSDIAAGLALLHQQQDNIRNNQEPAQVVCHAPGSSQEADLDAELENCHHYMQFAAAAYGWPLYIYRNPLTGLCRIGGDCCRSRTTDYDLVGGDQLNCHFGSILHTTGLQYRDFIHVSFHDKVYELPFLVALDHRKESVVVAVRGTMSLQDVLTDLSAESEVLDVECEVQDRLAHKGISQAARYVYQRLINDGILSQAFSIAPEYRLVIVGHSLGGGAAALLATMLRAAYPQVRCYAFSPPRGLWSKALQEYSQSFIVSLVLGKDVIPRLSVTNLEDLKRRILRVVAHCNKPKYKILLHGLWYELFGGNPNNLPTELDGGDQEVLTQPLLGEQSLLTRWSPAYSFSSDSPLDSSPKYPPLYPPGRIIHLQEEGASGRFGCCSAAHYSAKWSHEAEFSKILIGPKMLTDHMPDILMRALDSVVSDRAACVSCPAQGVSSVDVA
MsrA act confirm – confirmation of bovine methionine sulfoxide reductase A activators. shares compounds with MsrA act. purified bovine MsrA, absorbance read-out. activation, % at 10.6 µM. 1,000 compounds, 12% hits. AID 602270; in the data active = activation above about 4%;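 note: enzyme coupled to thioredoxin and thioredoxin reductase with NADPH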
A number is an active result; 0 = inactive; - = no result shown. The list is not random: actives were taken first. Their share in the collection is about 1.8%.

SMILES	MsrA inh	MT1-MMP act inh	beta cell repl	SKN-1 inh	MsrA act	DAGLB inh	MsrA act confirm
S=C(NCCCN1CCOCC1)Nc1ccc(Cl)c(Cl)c1	0	0	0	0	14	0	0
COc1ccc(/C=N/Nc2cc(C)nc(-n3nc(C)cc3C)n2)cc1	0	0	0	0	0	0	-
COc1ccc(C)cc1NC(=S)NC(C)c1ccc(OC)c(OC)c1 (stereo not drawn)	0	0	0	0	0	0	-
COc1ccc(OC)c(NC(=O)c2ccc(CN3CCOCC3)cc2)c1	0	0	0	0	0	0	-
O=C(Nc1nnc(-c2ccco2)o1)c1ccc(S(=O)(=O)N2CCCC2)cc1	0	0	0	0	16	0	0
O=S(=O)(c1ccc(Oc2ccc(Cl)cc2)nc1)N1CCOCC1	0	0	0	0	0	0	-
CC(C)=CCC/C(C)=C/CN1C(=O)N(c2ccc(F)cc2)[C@H]2C[C@@H](c3ccccc3)[C@@H](C)[C@@H](C(=O)N3CCOCC3)C[C@H]21	0	-	-	-	-	-	-
CS(=O)(=O)Nc1ccc(C(=O)NCCSCc2c(F)cccc2Cl)cc1	0	0	0	0	8.3	0	0
CC1C=CC=CC=CC=CC=CC=CC=CC(OC2OC(C)C(O)C(N)C2O)CC2OC(O)(CC(O)CC(O)C(O)CCC(O)CC(O)CC(=O)OC(C)C(C)C1O)CC(O)C2C(=O)O (stereo not drawn)	-	0	-	0	0	0	-
CSc1ccc(/C=C(\C#N)C(=O)NC2CCCCC2)cc1	0	0	0	0	0	0	-
CC1=C(C(=O)Nc2cc(C)ccc2C)C(c2cccs2)NC(=S)N1 (stereo not drawn)	0	0	0	0	8.2	0	0
CCc1cccc(CC)c1NC(=O)/C(C#N)=C/c1ccccc1C(F)(F)F	0	0	0	0	11	0	0
CCN1C(=O)/C(=c2\o/c(=C3\C=Cc4ccccc4N3CC)c(=O)n2CC)SC1=S	0	0	-	0	0	0	-
O=C(OCc1nc2scc(-c3ccccc3)c2c(=O)[nH]1)c1ccco1	0	0	0	0	0	0	-
CCCCn1nnnc1C(c1cc2ccccc2o1)N1CCCC1 (stereo not drawn)	0	0	-	0	11	-	0
CC(C)C[C@@H]1COc2cccc(N3CCCCC3)c2S(=O)(=O)N1	0	-	-	-	-	-	-
CCOc1ccccc1OCCCNCc1ccco1	0	0	0	0	13	0	0
COC(=O)Cc1[nH]nc2c1C(c1c[nH]c3ccccc13)C(C#N)=C(N)O2 (stereo not drawn)	0	0	0	0	12	0	0
Cc1cccc(C)c1NC(=O)CN(C)C(=O)CCc1nc2sc3c(c2c(=O)[nH]1)CCCC3	0	0	0	0	8.8	0	0
CN(CCCN1CCCCC1)C(=O)CCc1nnc(C2CCCCC2)o1	0	0	0	0	0	0	-
CCN(C(=O)CCC(=O)N(CC)c1ccccc1)c1ccccc1	0	0	0	0	0	0	-
C[n+]1cccc2cccc([O-])c21	0	0	-	0	0	0	-
CC(=C/c1ccccc1)/C=N/NC(=O)c1cccs1	0	0	0	0	16	-	0
O=C1NC(c2ccc(Cl)cc2)Oc2ccccc21 (stereo not drawn)	0	-	0	0	0	0	-
Cc1cc(Br)cn2c(Cc3cccc(Cl)c3)c(C3CCCCC3)nc12	0	-	-	-	-	-	-
SMILES	MsrA inh	MT1-MMP act inh	beta cell repl	SKN-1 inh	MsrA act	DAGLB inh	MsrA act confirm
N#Cc1ccc2nc(-c3ccc(CN4CCC(c5nc6ccccc6[nH]5)CC4)cc3)c(-c3ccccc3)nc2c1	0	-	-	-	-	-	-
CN1CCN(S(=O)(=O)c2cccc(C(=O)N(Cc3nnc(-c4ccccc4Cl)o3)C3CC3)c2)CC1	0	0	0	0	7.8	0	0
CC1=C(C(=O)OCC2CCCO2)C(c2ccc(Cl)cc2)NC(=O)N1 (stereo not drawn)	0	0	0	0	0	0	-
CCc1c(-c2ccccc2)ncn1CCc1ccccc1OC	0	-	-	-	-	-	-
CS(=O)(=O)c1ccc(C(=O)Nc2ccc(S(=O)(=O)N3CCCCC3)cc2)cc1	0	0	0	0	15	0	0
CN1C[C@@H]2[C@@H]3C(=O)N(Cc4ccccc4)C(=O)[C@@H]3[C@](Cc3ccccc3)(C1=O)N2C(=O)c1ccc(C(C)(C)C)cc1	0	0	-	0	8.8	0	0
COc1cc(SC)ccc1C(=O)Nc1ccccc1	0	0	0	0	0	0	-
CCCCCCCCN1C(=O)[C@@H](CC(=O)NCc2ccc(OC)c(OC)c2)C[C@@]2(C(=O)OC)C1=C[C@H](C(C)(C)C)O[C@@H]2C	0	-	-	-	-	-	-
CCOc1ccc(NC(C(=O)Nc2cccc(C(C)=O)c2)c2ccccc2)cc1 (stereo not drawn)	0	0	0	0	9.5	0	10
CC(C)[C@H](NC(=O)c1ccccc1)C(=O)OCc1nc2scc(-c3ccccc3)c2c(=O)[nH]1	0	0	0	0	13	0	6.3
Nc1oc2ccccc2c1C(=O)Cc1ccccc1O[C@@H]1O[C@H](CO)[C@@H](O)[C@H](O)[C@H]1O	0	0	0	0	13	0	0
Cc1ccc(/C=N/NC(=O)C(=O)N/N=C/c2ccc(C)o2)o1	0	0	0	0	0	0	-
O=[N+]([O-])c1ccc(C=Nc2cccc3ccccc23)s1	-	0	0	0	8.1	0	6.5
Cc1nn(C)c(Sc2ccccc2N)c1[N+](=O)[O-]	0	0	0	0	8.0	0	0
COC(=O)C1=C(C)N(Cc2ccccc2)C(=S)NC1c1ccc(Cl)cc1 (stereo not drawn)	0	-	-	-	-	-	-
CCOC(=O)C1(C)CCN1C(=O)COc1ccc(C(C)(C)C)cc1 (stereo not drawn)	0	0	-	0	8.2	-	0
O=S(=O)(NCc1ccccc1)c1cc(Br)ccc1Br	0	-	-	-	-	-	-
COC(=O)[C@]12C[C@H](CC(=O)NCc3cccs3)C(=O)N(Cc3ccccc3)C1=C[C@H](C1CCCC1)O[C@@H]2C	0	-	-	-	-	-	-
CC(=O)c1nccs1	-	0	0	0	16	0	0
COc1ccc(C2=NN(C3=NN=C(N)Cc4ncnn43)C(O)(C(F)(F)F)C2)cc1 (stereo not drawn)	0	0	0	0	0	0	-
C[C@H](O)[C@@H]1C(=O)N2CCc3c([nH]c4c(-c5ccccc5)cccc34)[C@@H]2C[C@@H]1N(C)C(=O)Nc1cccc2ccccc12	0	-	-	-	-	-	-
Cc1cc(C)nc(NS(=O)(=O)c2ccc(NC(=O)c3nn(-c4ccccc4)ccc3=O)cc2)n1	0	0	0	0	14	0	0
Cc1ccccc1-c1nnc(-c2cccs2)o1	0	0	0	0	0	0	-
Nc1nc(-c2ccc(Cl)cc2)cs1	0	-	-	-	-	-	-
OC(c1ccccc1)(c1ccccc1)C1CCN(CCCOc2ccc(-c3cccnc3)cc2)CC1	0	-	-	-	-	-	-
O=C(NC1CCCCCC1)C1CCN(S(=O)(=O)c2cccc3cccnc23)CC1	0	0	0	0	0	0	-
O=c1c2ccc([N+](=O)[O-])cc2ncn1CCOc1cccc(Br)c1	0	0	0	0	7.8	0	0
